Results on 31 molecules are retold here after ChEMBL document CHEMBL1765044, “3-Hydroxypyrimidine-2,4-diones as an inhibitor scaffold of HIV integrase” (J Med Chem, 2011).

Data set [1] in a line: Inhibition of HIV recombinant integrase strand transfer activity expressed in Escherichia coli after 60 mins using [32P]-labeled oligonucleotide substrate by densitometric analysis. Further details: species or system Human immunodeficiency virus.
Data set [2] deals with Human immunodeficiency virus 1. Briefly: Antiviral activity against Human immunodeficiency virus 1 3B infected in human CEM-SS cells assessed as cytoprotection against virus-induced toxicity at 10 uM after 6 days by MTS assay. The class given is functional. A digest of the protocol: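 Single-concentration screen at 10 μM, run only on compounds with strand-transfer IC50 ≤10 μM. CPE reduction (%) and cell viability (%) assessed by MTS; AZT positive control.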
In general terms: Formazan colour is commonly taken as a measure of viable cells.

Data set [3] deals with Human immunodeficiency virus 1. As to the kind of experiment: Antiviral activity against Human immunodeficiency virus 1 3B infected in CEM-SS cells assessed as reduction in virus-induced cytopathic effect at 10 uM after 6 days. The class given is functional. The arrangement: scale not given: the % may be the effect or the level left. An outline of the steps: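 CEM-SS cells were mixed with pre-titered HIV-1 IIIB and the compound at a single 10 μM and incubated for 6 days. Virus dose was set to give 70–95% viability loss in virus-control wells. CPE reduction (cytoprotection) and cell viability were read by MTS. Plates included cell, virus, compound-toxicity and colorimetric control wells, with AZT as positive control.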
For orientation: Cytopathic effects are the visible damage that an infection or toxin causes in cultured cells.

Data set [4] can be described thus: Inhibition of Human immunodeficiency virus recombinant integrase 3'-processing activity expressed in Escherichia coli after 60 mins using [32P]-labeled oligonucleotide substrate by densitometric analysis.
The nature of data set [5]: Therapeutic index, ratio of CC50 for human CEM-SS cells to EC50 for Human immunodeficiency virus 1 3B. It counts as cell-based. The settings on record: read-out: TI. A digest of the protocol: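 CEM-SS cells mixed with HIV-1 IIIB and compound, incubated 6 days; virus pre-titered so control wells lose 70–95% viability. Cytoprotection (EC50) and cytotoxicity in uninfected compound-only wells (CC50) read by MTS from dose-response. TI calculated as CC50/EC50. Controls: cells only, virus only, and compound only (colorimetric). AZT served as positive control.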

Data set [6] concerns Human immunodeficiency virus 1. As to the kind of experiment: Antiviral activity against Human immunodeficiency virus 1 3B infected in CEM-SS cells assessed as inhibition of viral replication after 6 days. The class given is functional, organism-based. As to conditions: 144 h. A digest of the protocol:
(§1)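 CEM-SS cells mixed with pre-titered HIV-1 IIIB (titer chosen so virus-control wells lose 70–95% viability) plus compound in dose response, incubated 6 days. Viability read by MTS; controls are cells alone, cells+virus, cells+compound and compound alone. EC50 is the concentration protecting 50% against virus-induced loss; CC50 is the concentration killing 50% of cells; TI = CC50/EC50. AZT used as positive control.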

In the next data set the test system is CEM-SS. As to the kind of experiment: (§2) Cytotoxicity against human CEM-SS cells infected with Human immunodeficiency virus 1 3B after 6 days by MTS assay. The class given is cell-based. The settings on record: cem-ss, 144 h. A digest of the protocol: as §1
In data set [7] the test system is Human immunodeficiency virus 1. The settings on record: NL4-3.
For data set [8], the system named is Human immunodeficiency virus 1. The settings on record: NL4-3. The source holds these as a separate data set.
The test system of data set [9] is Human immunodeficiency virus 1. As to the kind of experiment: Fold resistance, ratio of EC50 for raltegravir-resistant Human immunodeficiency virus 1 1556-1 expressing integrase Y143C mutant to EC50 for raltegravir-resistant Human immunodeficiency virus 1 1556-1 expressing wild-type integrase. The class given is functional.
The test system of data set [10] is Human immunodeficiency virus 1. Briefly: Ratio of IC50 for Human immunodeficiency virus 1 NL4-3 integrase Y143R mutant to IC50 for wild-type Human immunodeficiency virus 1 NL4-3 integrase. An outline of the steps:
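Recombinant HIV-1 integrase (wild type or mutant) was expressed in E. coli, with 10% glycerol in all buffers. Reactions were stopped with EDTA/formamide dye. IC50 came from a logistic nonlinear fit; the ratio is IC50 mutant/WT from two independent experiments.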

A short description of data set [11]: Cytotoxicity against human MT4 cells infected with raltegravir-resistant Human immunodeficiency virus 1 4736-2. The class given is cell-based. The settings on record: MT4 cells infected with raltegravir-resistant HIV-1 4736-2, read-out: TC50 (the source's name).
A short description of data set [12]: Cytotoxicity against human MT4 cells infected with raltegravir-resistant Human immunodeficiency virus 1 8070-2. The class given is cell-based. As to conditions: MT4 cells infected with raltegravir-resistant HIV-1 8070-2, read-out: TC50 (the source's name).
Data set [13] in a line: as §2. The class given is cell-based. As to conditions: CEM-SS cells infected with HIV-1 3B, read-out: TC50. A digest of the protocol:
as §1

A short description of data set [14]: Cytotoxicity against human MT4 cells infected with raltegravir-resistant Human immunodeficiency virus 1 1556-1. It counts as cell-based. The settings on record: MT4 cells infected with raltegravir-resistant HIV-1 1556-1, read-out: TC50 (the source's name).
For data set [15], the system named is Human immunodeficiency virus 1. As to the kind of experiment: Fold resistance, ratio for Human immunodeficiency virus 1 NL4-3 reverse transcriptase Y181C mutant to wild-type Human immunodeficiency virus 1 NL4-3 reverse transcriptase. A digest of the protocol:
(§3)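 HIV-1 NL4-3 strains carrying the reverse transcriptase K103N or Y181C mutation were tested in MAGI R5 cells, with the NNRTI TNK-651 as control. Fold-resistance is the mutant/wild-type ratio.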

In data set [16] the test system is Human immunodeficiency virus 1. As to the kind of experiment: Fold resistance, ratio for Human immunodeficiency virus 1 NL4-3 reverse transcriptase K103N mutant to wild-type Human immunodeficiency virus 1 NL4-3 reverse transcriptase. An outline of the steps:
as §3

What is called IC50 is the concentration at which inhibition is half-maximal. `CC(C)c1c(Cc2ccccc2)n(COCCCCc2ccc(F)cc2)c(=O)n(O)c1=O`: the values for the IC50 in [1] and in data set [4] were 4.5 µM and more than 111 µM, respectively. In addition, the Activity is given as 88% in data set [2] and 12% in data set [3].

For `CC(C)c1c(Cc2ccccc2)n(Cc2ccc(F)cc2)c(=O)n(O)c1=O`, the IC50 is 22 µM in [1] and more than 111 µM in data set [4].

On to `Cc1cn(Cc2ccc(F)cc2)c(=O)n(O)c1=O`, for which the half-inhibitory concentration (IC50) in [1] and in data set [4] was more than 111 µM throughout.

For the molecule `CCc1c(Cc2ccccc2)n(Cc2ccc(F)cc2)c(=O)n(O)c1=O`, the IC50 was 24 µM in data set [1] and more than 111 µM in [4].

For `CCc1c(Cc2ccccc2)n(COCc2ccccc2)c(=O)n(O)c1=O`, the IC50 was 8.2 µM in [1] and more than 111 µM in [4].

For `CC(C)c1c(Cc2ccccc2)n(COCCCc2ccc(F)cc2)c(=O)n(O)c1=O`, the values for the concentration for half-maximal inhibition (IC50) in data set [1] and in data set [4] were 3.2 µM and more than 111 µM, respectively. The figures for the Activity in [2] and in data set [3] were 92% and 30%, respectively.

On to `CC(C)c1c(Cc2ccccc2)n(Cc2ccccc2)c(=O)n(O)c1=O`, for which the values for the concentration for half-maximal inhibition (IC50) in data set [1] and in [4] were 28 µM and more than 111 µM, respectively.

Turning to `CC(C)c1c(Cc2ccc(F)cc2)n(Cc2ccc(F)cc2)c(=O)n(O)c1=O`, the results for the IC50 in data set [1] and in [4] were 73 µM and more than 111 µM, respectively.

Regarding `CC(C)c1c(Cc2ccccc2)n(CCCc2ccc(F)cc2)c(=O)n(O)c1=O`, the IC50 in data set [1] was 0.44 µM; in data set [4], more than 111 µM. In addition, the results for the Activity in [2] and in data set [3] were 97% and 12%, respectively.

Take `Cc1cn(COCc2ccccc2)c(=O)n(O)c1=O`: the values for the IC50 in [1] and in data set [4] were 75 µM and more than 111 µM, respectively.

Consider `O=c1c2ccccc2n(Cc2ccc(F)cc2)c(=O)n1O`, for which, in [4], the IC50 is more than 111 µM.

Turning to `CC(C)c1c(Cc2ccc(F)cc2)n(Cc2ccccc2)c(=O)n(O)c1=O`, the concentration for half-maximal inhibition (IC50) in [1] is 32 µM; in [4], more than 111 µM.

In general, EC50 refers to the concentration giving half of the maximal effect. Take `CC(C)c1c(Cc2ccccc2)n(COCc2ccc(F)cc2F)c(=O)n(O)c1=O`: the concentration for half-maximal inhibition (IC50) in data set [1] was 4.8 µM; in data set [4] it was more than 111 µM. Further, the selectivity ratio in data set [5] is more than 47. Moreover, in [6], the EC50 is 2.1 µM. In addition, the Activity in [2] stood at 100%. This molecule also displayed a CC50 in the data set with CEM-SS of more than 100 µM.

`CCc1c(Cc2ccccc2)c(=O)[nH]c(=O)n1COCc1ccc(F)cc1`: the results for the Activity in data set [2] and in data set [3] were 92% and 10%, respectively.

As for `CC(C)c1c(Cc2ccccc2)n(CCc2ccc(F)cc2)c(=O)n(O)c1=O`, the figures for the IC50 in data set [1] and in [4] were 46 µM and more than 111 µM, respectively.

As to `CC(C)c1c(Cc2ccc(F)cc2)n(COCc2ccccc2)c(=O)n(O)c1=O`, the IC50 in data set [1] is 7.3 µM; in [4], more than 111 µM. Besides, the selectivity ratio in [5] was more than 18. The EC50 in data set [6] was determined as 1.1 µM. Moreover, the Activity in data set [2] is 100%. The same molecule gave a CC50 in the data set on CEM-SS of more than 20 µM.

For the molecule `Cc1nnc(C(=O)NC(C)(C)c2nc(C(=O)NCc3ccc(F)cc3)c(O)c(=O)n2C)o1` [RALTEGRAVIR], the Ratio IC50 in data set [7] came to 139; in [8], 8; in data set [10], 24. Further, in data set [9], the “Ratio EC50” value is more than 855.

For the molecule `Cc1cn(Cc2ccccc2)c(=O)n(O)c1=O`, the IC50 in [1] and in data set [4] was more than 111 µM each time.

Consider `CCc1c(Cc2ccccc2)n(Cc2ccccc2)c(=O)n(O)c1=O`, for which the concentration for half-maximal inhibition (IC50) in data set [1] and in data set [4] was more than 111 µM in each case.

For `CCc1c(Cc2ccccc2)c(=O)[nH]c(=O)n1COCc1ccccc1`, the Activity in [2] came out at 100%; in data set [3], 48%.

`CCc1c(Cc2ccccc2)c(=O)n(O)c(=O)n1COCc1ccc(F)cc1`: the concentration for half-maximal inhibition (IC50) was 11 µM in data set [1] and more than 111 µM in data set [4].

For the molecule `CC(C)c1c(Cc2ccccc2)n(COCCc2ccc(F)cc2)c(=O)n(O)c1=O`, the concentration for half-maximal inhibition (IC50) in data set [1] was 1.6 µM; in data set [4] it was more than 111 µM. The Activity in data set [2] is recorded as 83%; in data set [3], 27%.

Regarding `CCc1c(Cc2ccccc2)c(=O)n(O)c(=O)n1COCc1ccccc1`, the IC50 is 36 µM in [1] and more than 111 µM in data set [4].

In the case of `CC(C)c1c(Cc2ccccc2)n(CCCCc2ccc(F)cc2)c(=O)n(O)c1=O`, the results for the IC50 in [1] and in data set [4] were 0.56 µM and more than 111 µM, respectively. For the same molecule, the figures for the Activity in data set [2] and in data set [3] were 94% and 6%, respectively.

Turning to `O=c1c2ccccc2n(Cc2ccccc2)c(=O)n1O`, the IC50 in data set [4] was more than 111 µM.

In the case of `CC(C)c1c(Cc2ccccc2)n(COCc2ccc(F)cc2)c(=O)[nH]c1=O`, the half-maximal inhibitory concentration (IC50) in data set [1] and in data set [4] was more than 111 µM in each case.

With `CC(C)c1c(Cc2ccccc2)n(COCc2cccc(Cl)c2F)c(=O)n(O)c1=O`, the half-inhibitory concentration (IC50) in data set [1] is 2.3 µM; in data set [4], more than 111 µM. In data set [5], the selectivity ratio is more than 105. For the same molecule, the CC50 in data set [11], in data set [12] and in data set [14] was 2 µM in each case. The Ratio IC50 came out at 14 in data set [7], 5 in [8] and 5 in [10]. The EC50 in data set [6] turned out to be 0.95 µM. The Activity in [2] was 100%. Also, the CC50 at 144 h in data set [13] was more than 100 µM. In data set [9], the “Ratio EC50” value is more than 1.7.

For the molecule `COn1c(=O)c(C(C)C)c(Cc2ccccc2)n(COCc2ccc(F)cc2)c1=O`, the IC50 in data set [1] and in data set [4] was more than 111 µM in each case.

In the case of `CC(C)c1c(Cc2ccccc2)n(COCc2ccc(F)cc2)c(=O)n(O)c1=O`, the Ratio was 48 in [15] and 16 in data set [16].

Turning to `CC(C)c1c(Cc2ccc(F)cc2)n(COCc2ccc(F)cc2)c(=O)n(O)c1=O`, the results for the half-inhibitory concentration (IC50) in data set [1] and in data set [4] were 5.5 µM and more than 111 µM, respectively.

As to `CC(C)c1c(Cc2ccccc2)n(COCc2ccc(F)cc2)c(=O)n(C)c1=O`, the IC50 in [1] and in data set [4] was more than 111 µM throughout.
